Assay outcomes from PubChem BioAssay.
Sampled rows, rich in hits. Any-hit rate of the full collection: about 2.5%.
CHO parental Ca: signal in parental CHO cells, OX1R antagonist counter-screen; parental CHO-K1, ATP-induced calcium, Fluo-8 fluorescence; inhibition, % at 5.6 µM; 0.63% of 330,000 active;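 active = inhibition above that plate's mean sample inhibition plus 3 SD, cut at about 26% in these data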
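Material – parental CHO cells · Reagent – ATP stimulus · Compound – single nominal dose of 5.6 µM per compound · Detection – Fluo-8 fluorescence · Read-out basis – percent inhibition of calcium signal · Controls – ATP-challenged DMSO wells low, unchallenged DMSO wells high · Repeats – no replicates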
OX1R antag-1: blocks the human orexin 1 receptor | OX1R-expressing cells, FRET antagonist read-out | 1.8% of 330,000 active | O43613 | inhibition, % at 6.6 µM; in the data active = inhibition mostly above about 38%, no sharp cut-off; inactive = mostly below about 40%
Target sequence (O43613 whole entry, looked up): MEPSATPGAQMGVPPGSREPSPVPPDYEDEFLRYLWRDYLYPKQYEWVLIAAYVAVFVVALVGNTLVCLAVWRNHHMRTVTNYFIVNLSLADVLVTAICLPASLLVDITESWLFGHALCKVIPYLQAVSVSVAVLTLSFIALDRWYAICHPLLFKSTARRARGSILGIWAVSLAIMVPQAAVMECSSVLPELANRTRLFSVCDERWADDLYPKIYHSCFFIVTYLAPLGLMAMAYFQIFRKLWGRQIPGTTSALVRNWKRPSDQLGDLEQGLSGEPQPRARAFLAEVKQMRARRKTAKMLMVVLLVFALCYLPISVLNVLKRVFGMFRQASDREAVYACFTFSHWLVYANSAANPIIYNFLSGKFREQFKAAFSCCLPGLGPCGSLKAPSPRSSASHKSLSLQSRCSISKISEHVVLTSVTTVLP
OX1R antag-2: antagonists of human orexin 1 receptor; O43613; CHO/OX1R cells, Fluo-8 calcium fluorescence, orexin A; inhibition, % at 5 µM; 0.43% of 330,000 active;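 active = inhibition above its plate's threshold, mean inhibition of all tested compounds on the plate plus 3 SD, cut at about 37% in these data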
TRPML3 agonist: agonists of human TRPML3 channel. Q8TDD5. HEK293 TRPML3-YFP, Fluo-8 calcium fluorescence; 100% = the carbachol control signal. activation, % at 3 µM. 0.29% of 220,000 active. AID 1448;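 active = activation above its plate's cutoff, the mean activation of the plate's test wells plus 3 SD, cut at about 12% in these data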
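Material: HEK293 cells stably carrying human TRPML3-YFP; compound dosing: single dose, 3 µM final nominal compound, 0.3% DMSO final; incubation: 1-h 37 °C dye load, 5-s basal, 120-s post-compound reads; technique: Fluo-8 intracellular calcium fluorescence, excitation 470-495 nm, emission 515-575 nm; read-out basis: percent activation from peak-to-basal fluorescence ratio, scaled between DMSO and carbachol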
zfTRPN1 agonist: agonists of zebrafish TRPN1 channel | HEK293 zebrafish TRPN1-YFP, Fluo-8 calcium fluorescence; 100% = response to 87 µM carbachol | activation, % at 3 µM | 0.18% of 220,000 active | AID 1424;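 active = activation above its plate's cutoff, the mean activation of test wells on that plate plus 3 SD, cut at about 19% in these data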
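Assay system: Zebrafish TRPN1-YFP in HEK293 cells | Incubation: Dye loading 1 h at 37 °C, then 30 min room temperature | Measured by: Kinetic Fluo-8 fluorescence, ex 470-495, em 515-575 nm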
Numbers stand for hits.

How did N#Cc1c(Nc2ccccc2)c(/C=N/N=C/c2ccccc2)c[nH]c1=O do in these assays?
CHO parental Ca: inactive; OX1R antag-1: inactive; OX1R antag-2: inactive; TRPML3 agonist: inactive; zfTRPN1 agonist: inactive

Results for Cc1ccccc1NC(=O)CSc1nnc2ccc(-c3ccccn3)nn12 ?
CHO parental Ca: inactive; OX1R antag-1: 55; OX1R antag-2: inactive

Results for O=[N+]([O-])c1cccc(Nc2c([N+](=O)[O-])ccc3nonc23)c1 ?
CHO parental Ca: inactive; OX1R antag-1: inactive; OX1R antag-2: inactive

What do the screens show for `COc1ccc(OC)c(NS(=O)(=O)c2ccc(Cl)s2)c1`?
CHO parental Ca: inactive; OX1R antag-1: inactive; OX1R antag-2: inactive; TRPML3 agonist: inactive; zfTRPN1 agonist: inactive

How did COc1ccc(/C=C/C(=O)NNC(=O)c2cc(C)oc2C)cc1 do in these assays?
CHO parental Ca: inactive; OX1R antag-1: inactive; OX1R antag-2: inactive

What do the screens show for `COC(=O)c1cccc2nc3c(C(C)O)cccc3nc12` (centres undefined)?
CHO parental Ca: inactive; OX1R antag-1: 50; OX1R antag-2: inactive

What do the screens show for `CC(C)CCN1C(Nc2ccccc2)=NC[C@@H]1CC(C)C`?
CHO parental Ca: inactive; OX1R antag-1: inactive; OX1R antag-2: inactive

What do the screens show for `CCOC(=O)c1nc2c(=O)n(C)c(=O)n(C)c2n(C)c1=O`?
CHO parental Ca: inactive; OX1R antag-1: 48; OX1R antag-2: inactive

What do the screens show for `Cc1ccc(N(CC(O)CON=C2c3ccccc3-c3ccccc32)S(C)(=O)=O)cc1` (centres undefined)?
CHO parental Ca: inactive; OX1R antag-1: 54; OX1R antag-2: inactive; TRPML3 agonist: inactive; zfTRPN1 agonist: inactive

Results for Cc1ccnc(NC(=O)c2ccc([N+](=O)[O-])s2)c1 ?
CHO parental Ca: inactive; OX1R antag-1: 69.6; OX1R antag-2: inactive

What do the screens show for `Cc1ccc(Cn2c(=N)c(C(=O)NCCN3CCOCC3)cc3c(=O)n4ccccc4nc32)cc1`?
CHO parental Ca: inactive; OX1R antag-1: 54; OX1R antag-2: inactive

How did CCOC(=O)c1cc([N+](=O)[O-])sc1NC(=O)CC do in these assays?
CHO parental Ca: inactive; OX1R antag-1: 61.3; OX1R antag-2: inactive; TRPML3 agonist: inactive; zfTRPN1 agonist: inactive

Results for CN(C)S(=O)(=O)c1ccc(N)c([N+](=O)[O-])c1 ?
TRPML3 agonist: inactive; zfTRPN1 agonist: inactive

How did Cc1nc(NC(=O)/C=C/c2ccccc2)sc1C(=O)Nc1ccc(Cl)cc1 do in these assays?
CHO parental Ca: inactive; OX1R antag-1: inactive; OX1R antag-2: inactive; TRPML3 agonist: inactive; zfTRPN1 agonist: inactive

What do the screens show for `CC(CCCC(C)(C)O)NC(=O)c1cc(COc2ccc3ncccc3c2)on1` (centres undefined)?
CHO parental Ca: 24; OX1R antag-1: inactive; OX1R antag-2: inactive; TRPML3 agonist: inactive; zfTRPN1 agonist: inactive

Results for C=CCN1C(=Nc2cccnc2)SCC1(O)c1ccc(C)cc1 (centres undefined) ?
CHO parental Ca: 37; OX1R antag-1: inactive; OX1R antag-2: inactive; TRPML3 agonist: inactive; zfTRPN1 agonist: inactive

Results for O=C(Nc1cc(S(=O)(=O)N2CCCCC2)ccc1Cl)c1ccccc1NS(=O)(=O)c1ccc(F)cc1 ?
CHO parental Ca: inactive; OX1R antag-1: inactive; OX1R antag-2: inactive; TRPML3 agonist: 13; zfTRPN1 agonist: 19

What do the screens show for `O=C(Nc1ccc2c(c1)OCO2)c1c(Cl)nc2sccn12`?
CHO parental Ca: inactive; OX1R antag-1: 58.1; OX1R antag-2: inactive; TRPML3 agonist: inactive; zfTRPN1 agonist: inactive

What do the screens show for `O=[N+]([O-])c1ccc2nonc2c1Nc1ccccc1`?
CHO parental Ca: inactive; OX1R antag-1: 27; OX1R antag-2: inactive

Results for CCOC(=O)Cn1c(S(=O)(=O)Cc2ccc(F)cc2)nc(-c2ccccc2)c1-c1ccccc1 ?
CHO parental Ca: inactive; OX1R antag-1: inactive; OX1R antag-2: inactive; TRPML3 agonist: inactive; zfTRPN1 agonist: inactive

What do the screens show for `CC(C)c1ccc(CNC(=O)C(=O)Nc2nccs2)cc1`?
CHO parental Ca: inactive; OX1R antag-1: inactive; OX1R antag-2: inactive; TRPML3 agonist: inactive; zfTRPN1 agonist: inactive

How did c1csc(CSc2nc3ccccc3s2)c1 do in these assays?
CHO parental Ca: inactive; OX1R antag-1: inactive; OX1R antag-2: inactive; TRPML3 agonist: inactive; zfTRPN1 agonist: inactive

How did CC[C@H](C)[C@@H]1NC(=O)c2cc([N+](=O)[O-])cc(I)c2SC[C@@H](C(N)=O)NC(=O)[C@H](CCCCN)NC1=O do in these assays?
CHO parental Ca: inactive; OX1R antag-1: 61; OX1R antag-2: inactive; TRPML3 agonist: inactive; zfTRPN1 agonist: inactive

Results for CC(=O)OCCNc1cc(N2CCN(C)CC2)c2noc3c2c1C(=O)c1ccccc1-3 ?
TRPML3 agonist: inactive; zfTRPN1 agonist: inactive

What do the screens show for `C=CCn1c(=N)c(C(=O)NCCCOC)cc2c(=O)n3cc(C)ccc3nc21`?
CHO parental Ca: inactive; OX1R antag-1: 58; OX1R antag-2: inactive; TRPML3 agonist: inactive; zfTRPN1 agonist: inactive

What do the screens show for `COP(=O)(c1ccc(N(C)C)cc1)C(O)c1ccccc1` (centres undefined)?
CHO parental Ca: inactive; OX1R antag-1: inactive; OX1R antag-2: inactive

What do the screens show for `O=[N+]([O-])c1c(Nc2ccc(O)cc2)cc(Cl)c2nonc12`?
CHO parental Ca: 61; OX1R antag-1: 99; OX1R antag-2: 76

How did Cc1cccc(C(=O)NNC(=S)NC(=O)c2ccccc2)c1 do in these assays?
CHO parental Ca: 36.5; OX1R antag-1: inactive; OX1R antag-2: 62.3

What do the screens show for `COc1ccccc1-c1nc(-c2ccc(Br)o2)no1`?
CHO parental Ca: inactive; OX1R antag-1: 55; OX1R antag-2: inactive; TRPML3 agonist: inactive; zfTRPN1 agonist: inactive

What do the screens show for `COc1ccc(N2CCN(S(=O)(=O)c3ccc4c(c3)CCCC4)CC2)c([N+](=O)[O-])c1`?
CHO parental Ca: inactive; OX1R antag-1: 37; OX1R antag-2: inactive; TRPML3 agonist: inactive; zfTRPN1 agonist: inactive

What do the screens show for `O=C(O)C1C2CCC(O2)C1C(=O)Nc1ccccc1Br` (centres undefined)?
CHO parental Ca: inactive; OX1R antag-1: inactive; OX1R antag-2: inactive

Results for CN1CCN(CC(=O)Nc2cc(N3CCOCC3)ccc2[N+](=O)[O-])CC1 ?
CHO parental Ca: inactive; OX1R antag-1: 65; OX1R antag-2: inactive; TRPML3 agonist: inactive; zfTRPN1 agonist: inactive

What do the screens show for `COc1cc(/C=N/NC(=O)c2nnn(-c3nonc3N)c2C(C)C)ccc1OCc1ccc(F)cc1`?
CHO parental Ca: 49; OX1R antag-1: inactive; OX1R antag-2: inactive

What do the screens show for `O=S1(=O)c2cccc3cccc(c23)N1Cc1nnc(-c2ccccc2Br)o1`?
CHO parental Ca: 32.3; OX1R antag-1: inactive; OX1R antag-2: inactive; TRPML3 agonist: inactive; zfTRPN1 agonist: inactive

What do the screens show for `N#Cc1cc([N+](=O)[O-])ccc1N1CCCC1`?
CHO parental Ca: inactive; OX1R antag-1: inactive; OX1R antag-2: inactive; TRPML3 agonist: inactive; zfTRPN1 agonist: inactive
